The record followed here is the RNAGym collection of RNA variant scans (doi:10.1126/science.aae0568).

Fewer inactive variants are shown than the library holds.

B1: tRNA (parent)
chain: GUUCCGUUGGCGUAAUGGUAACGCGUCUCCCUCCUAAGGAGAAGACUGCGGGUUCGAGUCCCGUACGGAACG

The series covers variants of B1. In words: yeast fitness relative to wild type (ratio to wild type); higher = fitter; tRNA-Arg(CCU), competitive growth, 37 C, YPD. Put shortly: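 The tRNA-Arg(CCU) gene variants were made by chemical synthesis with a 3% per-site mutation rate at 69 sites and inserted at the native genomic locus of Saccharomyces cerevisiae. After pooling, the strains were competed in YPD at 37°C for 24 hours in six parallel replicates. Gene amplicons from the start population and each end population were read by 100-nucleotide paired-end sequencing, and Darwinian fitness relative to wild type was taken from genotype frequency changes. Genotypes needed ≥ 100 starting reads, and estimates < 0.5 were set to 0.5.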
Take GUUCCGUUGGCGUAAUGGUAACGGGUCUCCCUCCUAGGGAGAAGACUGCGGGUUCGAGUCCCGUACCGAACG: the yeast fitness stood at 0.549.

On to GUUCCGUUGGCGUAAUGGUAACGGGUCUCCCUCCUAAGGGGAAGACUGCCGGUUCGAGUCCCGUACGGAACG, for which the yeast fitness was found to be 0.599.

Turning to GUUCCGUUGGCGUAAUGGUAACGGGUCUCCCUCCUAGGGAGAUGACUGCGGGUUCGAGUCCGGUACGGAACG, the yeast fitness turned out to be 0.77.

Turning to GUUCCGUUGGCGUAAUGGUAACGGGUCUCCCUCCUGAGGAGAAGACUGCGGGUUCGAGUCCCGCUCGGAACG, the yeast fitness was ≤ 0.5.

GUUCCGUUGGCGUAAUGGUAACGGGUCUUCCUCCUAAGGAGAAGACUGCGCGUUCGAGUCCCGUACGGAUCG: the yeast fitness was ≤ 0.5.

For the variant GUUCCGUUGGCGUAAUGGUAACGGGUCUCCCUCCUAAGGAGAGGACUGUGGGUUGGAGUCCCGUACGGAACG, the yeast fitness is 0.643.

For GUUCCGUUGGCGUAAUGGUAACGGGUUUCCCUCCUAAGGUGAAGACUGCGGGUUCGAGCCCCGUACGAAACG, the yeast fitness was determined as 0.582.

Regarding GUUCCGUUGGCGUAAUGGUAACGGGUCUCGCUCCUAAGAAGAAGACUGCGGGUUCGAGUCCCGUACGGAACG, the yeast fitness is 0.593.

Take GUUCCGUUGGCGUAAUGGUAACGGGUUUCCCUUCUAAGGAGAAGACUGCCGGUUCGAGUCCCAUACGAAACG: the yeast fitness is 0.528.

Take GUUCCGUUGGCGUAAUGGUAACGGGUCUCCCUCCUACGGAGAAGACUGCGGGUUCGUGUCCCGUACGGAACG: the yeast fitness was ≤ 0.5.

For GUUCCGUUGGCGUAAUGGUAACGGGUUUCCCUUCUAAGGAGAAGACUGCAGGUUCGAGUCCCGUACGGAACG, the yeast fitness was ≤ 0.5.

Turning to GUUCCGUUGGCGUAAUGGUAACGGGUUUCCCUUCUAAGGAGAAGACUGCCGGUUCGAGUCCCGUACGGAACG, the yeast fitness was ≤ 0.5.

On to GUUCCGUUGGCGUAAUGGUAACGGGUCUCCCUCCUUAGGAGAAGACUGCGGGUUCGAGUCCCGUACGGAACG, for which the yeast fitness was ≤ 0.5.

Take GUUCCGUUGGCGUAAUGGUAACGGGUCUCCCUCCUCAGGAGAAGACUGCGGGUUCGAGUCCCGUACGGAACG: the yeast fitness turned out to be 0.531.

Regarding GUUCCGUUGGCGUAAUGGUAACGGGUCUCCCUCCUAAGGAGAGGACUGCGGGUUCGAGUCCCGUACGGAACG, the yeast fitness is 0.573.

As to GUUCCGUUGGCGUAAUGGUAACGGGUCUUCCUCCUAAGGAGAAGACUGCAGGUUCGAGUCCCGUACGGAACG, the yeast fitness was ≤ 0.5.

As to GUUCCGUUGGCGUAAUGGUAACGGGUCUCCCUCCUGAGGAGAAGACUGCGGGAUCGAGUCCCGUACGGAACG, the yeast fitness was determined as 0.555.

In the case of GUUCCGUUGGCGUAAUGGUAACGGGUCUCCCUCCUAGGGAGAAGACUGCGGGUUCGAGUCUCGUACGGAACG, the yeast fitness was ≤ 0.5.

GUUCCGUUGGCGUAAUGGUAACGGGUUUCCCUUCUAAGGAGAAGACUGCCGGUUCGAGUCCCGUACGGUACG: the yeast fitness was ≤ 0.5.

On to GUUCCGUUGGCGUAAUGGUAACGGGUCUCCCUCCUGAGGAGAAGGCUGCGGGUUCGAGUCCCGUUCGGAACG, for which the yeast fitness is ≤ 0.5.

Take GUUCCGUUGGCGUAAUGGUAACGGGUCUCCCUCCUAAGGCGAAGUCUGCGGGUUCGAGUCCCGUACGGAACG: the yeast fitness is ≤ 0.5.

As to GUUCCGUUGGCGUAAUGGUAACGGGUCUCCCUCCUCAGGAGAAGACUGCGGGUUUGAGUCCCGUACGGAACG, the yeast fitness is ≤ 0.5.

With GUUCCGUUGGCGUAAUGGUAACGGGUUUCCCUCCUAAGGAGAAGACUGCGGGUUCGAGUCCUGUACGGAUCG, the yeast fitness was ≤ 0.5.

Consider GUUCCGUUGGCGUAAUGGUAACGGGUCUUCCUCCCAAGGAGAAGACUGCGGGUUCGAGUCCCGUACGGAACG, for which the yeast fitness was ≤ 0.5.

Turning to GUUCCGUUGGCGUAAUGGUAACGGGUCUCCCUCCUAGGGAGAAGACUGCGGGUUCGAAUCCCGUACAGAACG, the yeast fitness is ≤ 0.5.

For GUUCCGUUGGCGUAAUGGUAACGGGUCUCCCUCCUAAGGAGCAGACUGCGGGUUCGAGUCCCGUAUGGAACG, the yeast fitness was ≤ 0.5.

Take GUUCCGUUGGCGUAAUGGUAACGGGUCUCCCUCCUUAGGGGAAGACUGCGGGUUCGAGUCCCGCACGGAACG: the yeast fitness was ≤ 0.5.

Consider GUUCCGUUGGCGUAAUGGUAACGGGUCUCCCUCCUCAGGAGUGGACUGCGGGUUCGAGUCCCGUACGGAACG, for which the yeast fitness is ≤ 0.5.

For GUUCCGUUGGCGUAAUGGUAACGGGUCUCCCUCCUAAGGCGAAGACUGCGGGUUCGAGUCCCGUACGGAACG, the yeast fitness came out at 0.601.

Take GUUCCGUUGGCGUAAUGGUAACGGGUCUCCCUCCUAAGGGGAAGACUGCGGGUUCGAGUCCCGUACGGAACG: the yeast fitness amounted to 0.647.

In the case of GUUCCGUUGGCGUAAUGGUAACGGGUCUCCCUCCUAAGGAGUAGACUGUGGGUUCGAGUCCCGUACGGAACG, the yeast fitness was ≤ 0.5.

For the variant GUUCCGUUGGCGUAAUGGUAACGGGUCUCCCUCCUAUGGAGAAGACAGCGGGUUCGAGUCCCGUACGGAACG, the yeast fitness is ≤ 0.5.

In the case of GUUCCGUUGGCGUAAUGGUAACGGGUCUCACUCCUAAGGAGAACACCGCGGGUUCGAGACCCGUACGGCCCG, the yeast fitness came to 0.884.

As for GUUCCGUUGGCGUAAUGGUAACGGGUCUCGCUCCUAAGAAGAAGACUGCGGAUUUGAGUCCCGUACGGAACG, the yeast fitness is ≤ 0.5.

For the variant GUUCCGUUGGCGUAAUGGUAACGGGUCUGCCUUCUAAGGAGAAGACUGCGGGUUCGAGUCCCGUACGGAACG, the yeast fitness was ≤ 0.5.

Regarding GUUCCGUUGGCGUAAUGGUAACGGGUCUCACUCCUAAGGAGAAGACUGCGGGUUCGAGUCCGGUACGGAACG, the yeast fitness is ≤ 0.5.

On to GUUCCGUUGGCGUAAUGGUAACGGGUCUACCUCCUAAGGAGAAGACUGCCGGUUCGCGUCCCGUACGGAACG, for which the yeast fitness was ≤ 0.5.

As to GUUCCGUUGGCGUAAUGGUAACGGGUCUCACUCCUAAGGAGAAGACCGCGGGUUCGAGUCCCAUACGGAACG, the yeast fitness is ≤ 0.5.

For the variant GUUCCGUUGGCGUAAUGGUAACGGGUCUACCUCCUAAGGAGAUGACUGCGGGUUCGAGUCCCGUACGCAACG, the yeast fitness worked out at 0.561.

GUUCCGUUGGCGUAAUGGUAACGGGUCUCCCUCCUCAGGAGAAGACUGUGGGUUCGAGUCCCGUACGGACCG: the yeast fitness was ≤ 0.5.

As to GUUCCGUUGGCGUAAUGGUAACGGGUCUCCCUCCUCAGGCGUAGACUGCGGGUUCGAGUCCCGUACGGAACG, the yeast fitness is ≤ 0.5.

For the variant GUUCCGUUGGCGUAAUGGUAACGGGUCUCCCUCCUAAGGAGACGAGUGCGGGGUCGAGUCUCGUACGGAACG, the yeast fitness is ≤ 0.5.

For GUUCCGUUGGCGUAAUGGUAACGGGUCUCCCUCCUAUGGAGGAGACUGCGGGUUCGAGUCCCGUACGGAACG, the yeast fitness was ≤ 0.5.

Take GUUCCGUUGGCGUAAUGGUAACGGGUCUCCCUCCUAAGGGGAGGACUGCGGGUUCGAGUCCCGUACGGAACG: the yeast fitness was ≤ 0.5.

For GUUCCGUUGGCGUAAUGGUAACGGGUCUCCCUCCUAAGGAGAAGACUGCGGGUUCGAGUCCCGUUCGGAACG, the yeast fitness is 0.742.

As for GUUCCGUUGGCGUAAUGGUAACGGGUCUCCCUCCUCAGGAGAAGACUGCGGGUUCGCGUCCCGUACGGUCCG, the yeast fitness was ≤ 0.5.

GUUCCGUUGGCGUAAUGGUAACGGGUUUCCCUCCUAAGGUGAAGACUGCGGGUUCGAGCCCCGUACGGAACG: the yeast fitness is ≤ 0.5.

GUUCCGUUGGCGUAAUGGUAACGGGUCUCCCUCCUAAGGAGAAGUCUGCGGGUUCGAGUCCCGUACGGAACG: the yeast fitness was 0.557.

Regarding GUUCCGUUGGCGUAAUGGUAACGGGUCUCCCUCCUAAGGAGAAGGCUGCGGGUUCGAGUCCCGUACGGAACG, the yeast fitness was determined as 0.637.

As to GUUCCGUUGGCGUAAUGGUAACGGGUCUCCCUCCUAAGGAGAAGCCUGCGGGUUCGAGUCCCGUACGGAACG, the yeast fitness is 0.629.

GUUCCGUUGGCGUAAUGGUAACGGGUCUCCCUCCUGAGGAGAAGACUGCGGGUUCGAGUCACGUACGGAACG: the yeast fitness was ≤ 0.5.

For GUUCCGUUGGCGUAAUGGUAACGGGUCUCCCUCCUAAGGAGAAGACUGCGGGUUCGAGUCCCGUACGGACCG, the yeast fitness is 0.666.

For the variant GUUCCGUUGGCGUAAUGGUAACGGGUCUCCCUCCUAUGGAGAAGACUGCGGGUUUGAGUCCCGUACCGAACG, the yeast fitness is ≤ 0.5.

GUUCCGUUGGCGUAAUGGUAACGGGUCUCGUUCCAUAGGAGAAAACUGCGGGUUCGAGUCCCCUACGGAACG: the yeast fitness was 0.86.

Turning to GUUCCGUUGGCGUAAUGGUAACGGGUCUCCCUCCUAAGGAGUAGACUGCGGGUUCGAGUCCCGUACGGAACG, the yeast fitness worked out at 0.559.

GUUCCGUUGGCGUAAUGGUAACGGGUAUCCCUCCUAAGGAGAAGACUGCGGGUUCGAGUCCCGUACGGAACG: the yeast fitness turned out to be 0.616.

Take GUUCCGUUGGCGUAAUGGUAACGGGUUUCCCUCCUAAGGAGAAGACUGCGGGUUCGAGUCCCGUACGGAACG: the yeast fitness stood at 0.73.

As to GUUCCGUUGGCGUAAUGGUAACGGGUCUCCCUCCUCAGGAGAAGACUGCGGGUGCGAGUCCCGUACGGAACG, the yeast fitness was ≤ 0.5.

GUUCCGUUGGCGUAAUGGUAACGGGUAUCCCUCCUAAGGAGAAGCCUGCGGGUUCGAGUCCGGUAUGGAACG: the yeast fitness is ≤ 0.5.

GUUCCGUUGGCGUAAUGGUAACGGGUCUCCCUCCUCAGGGGAAGUCUGCGGGUUCGAGUCCCGUACGGAACG: the yeast fitness is ≤ 0.5.

GUUCCGUUGGCGUAAUGGUAACGGGUCUCCCUCCUAAGGAGAAGUCUGCGGGUUCGAGUCCCGUACAGAACG: the yeast fitness is ≤ 0.5.

In the case of GUUCCGUUGGCGUAAUGGUAACGGGUCUGCCUCCUAGGGAGAAGACUGCGGAUUCGAGUCCUGUACGGAACG, the yeast fitness was ≤ 0.5.

In the case of GUUCCGUUGGCGUAAUGGUAACGGGUUUCCCUCCUAAGGUGAAGACUGCGGGUUCGGGUCCGGUACGGAACG, the yeast fitness was ≤ 0.5.

For the variant GUUCCGUUGGCGUAAUGGUAACGGGUCUCACUCCUAAGGAGAACACCGCGGGUUCGAGUCCCGUACGGAACG, the yeast fitness came out at 0.567.

Consider GUUCCGUUGGCGUAAUGGUAACGGGUGUCCCUCCUAGGGAGAAGACUGCGGGUUCGAGUCCCGUACGGAACG, for which the yeast fitness turned out to be 0.575.

Turning to GUUCCGUUGGCGUAAUGGUAACGGGUCUACCUCCUAAGGAGAUGACUGCGGGUUCGGGUCCCGUACGCAACG, the yeast fitness is ≤ 0.5.

In the case of GUUCCGUUGGCGUAAUGGUAACGGGUCUCCCUCCUGAGGAGAAGGCUGCGGGUUCGAGUCCCGUACGGAACG, the yeast fitness is ≤ 0.5.

Turning to GUUCCGUUGGCGUAAUGGUAACGGGUCUUCCUCCUAAGGAGAAGACUGCGCGUUCGAGUCCCGUACGGAACG, the yeast fitness was determined as 0.576.

Regarding GUUCCGUUGGCGUAAUGGUAACGGGUCUCCCUCCUAAGGAGAAGACUGCGGGUUCGAGUCCCGUACGGCACG, the yeast fitness came out at 0.617.

Consider GUUCCGUUGGCGUAAUGGUAACGGGUCUCCCUCCUGAGGAGAAGACUGCGGGUUCGCGUCUCGUACGGAACG, for which the yeast fitness is ≤ 0.5.

Consider GUUCCGUUGGCGUAAUGGUAACGGGUCUCCCUCCUAGGGAGAAGACUGCGGGUUUGAGUCCCGUACGGAACG, for which the yeast fitness was ≤ 0.5.

As to GUUCCGUUGGCGUAAUGGUAACGGGUUUCCCUCCUAGGGAGAAGACUGCGGGUUCGAGUCCCGUACGGAACG, the yeast fitness came out at 0.536.

Regarding GUUCCGUUGGCGUAAUGGUAACGGGUCUAUCUCCUAAGGAGAAGACUGCAGGUUCGAGUCCUGUACGGAACG, the yeast fitness is ≤ 0.5.

Regarding GUUCCGUUGGCGUAAUGGUAACGGGUUUCCCUUCUAAGGAGAAGACUGCGGCUUCGAGUCCCGUGCGGAACG, the yeast fitness is ≤ 0.5.

As for GUUCCGUUGGCGUAAUGGUAACGGGUCUCCCUCCUAAGGAGGUGACAGCGGGUUCGAGUCCCGUACGGAACG, the yeast fitness came out at 0.635.
